Laboratory results as given in ChEMBL document CHEMBL4138104, “Indole carboxylic acid esters of melampomagnolide B are potent anticancer agents against both hematological and solid tumor cells” (Eur J Med Chem, 2017).

What was measured:
Format in all cases: functional
[1] = system: CCRF-CEM; assay: Growth inhibition of human CCRF-CEM cells incubated for 48 hrs by sulforhodamine B assay
In short: (§1)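 NCI-60 screen. Compounds were dosed at five concentrations spanning 10^-4 to 10^-8 M for 48 h at 37 °C. Cells were TCA-fixed, stained with 0.4% SRB and read at 515 nm against time-zero and vehicle controls. GI50 is the concentration giving a 50% reduction in net protein increase.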

[2] = system: HL-60(TB); assay: Growth inhibition of human HL-60(TB) cells incubated for 48 hrs by sulforhodamine B assay; conditions: HL-60, 48 h
In short: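 Performed at NCI's 60-line screen. Cells grown in RPMI with 5% FBS and 2 mM L-glutamine, plated 5,000–40,000 cells/well and incubated 24 h at 37 °C before compound addition. DMSO stocks were diluted in medium with gentamicin, and five concentrations spanning 10^-4 to 10^-8 M were tested. Exposure was 48 h. Cells were fixed with TCA, stained with SRB, and read at 515 nm. GI50 taken from log dose-response curves as 50% reduction in net protein increase versus control.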

[3] = system: K562; assay: Growth inhibition of human K562 cells incubated for 48 hrs by sulforhodamine B assay; conditions: K562, 48 h; in short: as §1
[4] = system: MOLT-4; assay: Growth inhibition of human MOLT4 cells incubated for 48 hrs by sulforhodamine B assay; conditions: MOLT-4, 48 h; in short: as §1
[5] = system: RPMI-8226; assay: Growth inhibition of human RPMI8226 cells incubated for 48 hrs by sulforhodamine B assay; conditions: RPMI-8226, 48 h; in short: as §1
[6] = system: A549; assay: Growth inhibition of human A549/ATCC cells incubated for 48 hrs by sulforhodamine B assay; conditions: A549, 48 h; in short: as §1
[7] = system: HOP-92; assay: Growth inhibition of human HOP92 cells incubated for 48 hrs by sulforhodamine B assay; conditions: HOP-92, 48 h; in short: as §1
[8] = system: NCI-H226; assay: Growth inhibition of human NCI-H226 cells incubated for 48 hrs by sulforhodamine B assay; conditions: NCI-H226, 48 h; in short: as §1
[9] = system: NCI-H23; assay: Growth inhibition of human NCI-H23 cells incubated for 48 hrs by sulforhodamine B assay; conditions: NCI-H23, 48 h; in short: as §1
[10] = system: NCI-H322M; assay: Growth inhibition of human NCI-H322M cells incubated for 48 hrs by sulforhodamine B assay; in short: as §1
[11] = system: NCI-H460; assay: Growth inhibition of human NCI-H460 cells incubated for 48 hrs by sulforhodamine B assay; conditions: NCI-H460, 48 h; in short: as §1
[12] = system: NCI-H522; assay: Growth inhibition of human NCI-H522 cells incubated for 48 hrs by sulforhodamine B assay; conditions: NCI-H522, 48 h; in short: as §1
[13] = system: HCC 2998; assay: Growth inhibition of human HCC2998 cells incubated for 48 hrs by sulforhodamine B assay; conditions: HCC 2998, 48 h; in short: as §1
[14] = system: HCT-116; assay: Growth inhibition of human HCT116 cells incubated for 48 hrs by sulforhodamine B assay; conditions: HCT-116, 48 h; in short: as §1
[15] = system: HCT-15; assay: Growth inhibition of human HCT15 cells incubated for 48 hrs by sulforhodamine B assay; conditions: HCT-15, 48 h; in short: as §1
[16] = system: HT-29; assay: Growth inhibition of human HT-29 cells incubated for 48 hrs by sulforhodamine B assay; conditions: HT-29, 48 h; in short: as §1
[17] = system: KM12; assay: Growth inhibition of human KM12 cells incubated for 48 hrs by sulforhodamine B assay; conditions: KM12, 48 h; in short: as §1
[18] = system: SW-620; assay: Growth inhibition of human SW620 cells incubated for 48 hrs by sulforhodamine B assay; conditions: SW-620, 48 h
In short: (§2)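 NCI-60 screen run at NCI. Cells grown in RPMI medium with 5% FBS and 2 mM L-glutamine, plated at 5,000–40,000 cells/well, and preincubated 24 h at 37 °C. Time-zero plates were TCA-fixed. Compounds came from DMSO stocks and were tested at five concentrations from 10^-4 to 10^-8 M for 48 h. Cells were then TCA-fixed, stained with 0.4% SRB, and OD read at 515 nm. GI50 is the concentration giving a 50% reduction in net protein increase versus control.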

[19] = system: SF-268; assay: Growth inhibition of human SF268 cells incubated for 48 hrs by sulforhodamine B assay; conditions: SF-268, 48 h; in short: as §1
[20] = system: SF-295; assay: Growth inhibition of human SF295 cells incubated for 48 hrs by sulforhodamine B assay; conditions: SF-295, 48 h; in short: as §1
[21] = system: SF-539; assay: Growth inhibition of human SF539 cells incubated for 48 hrs by sulforhodamine B assay; conditions: SF-539, 48 h; in short: as §1
[22] = system: SNB-19; assay: Growth inhibition of human SNB19 cells incubated for 48 hrs by sulforhodamine B assay; conditions: SNB-19, 48 h; in short: as §2
[23] = system: U-251; assay: Growth inhibition of human U251 cells incubated for 48 hrs by sulforhodamine B assay; conditions: U-251, 48 h; in short: as §2
[24] = system: LOX IMVI; assay: Growth inhibition of human LOXIMVI cells incubated for 48 hrs by sulforhodamine B assay; in short: as §1
[25] = system: Malme-3M; assay: Growth inhibition of human MALME-3M cells incubated for 48 hrs by sulforhodamine B assay; in short: as §1
[26] = system: SK-MEL-28; assay: Growth inhibition of human SK-MEL-28 cells incubated for 48 hrs by sulforhodamine B assay; conditions: SK-MEL-28, 48 h; in short: as §1
[27] = system: UACC-257; assay: Growth inhibition of human UACC257 cells incubated for 48 hrs by sulforhodamine B assay; conditions: UACC-257, 48 h; in short: as §2
[28] = system: UACC-62; assay: Growth inhibition of human UACC62 cells incubated for 48 hrs by sulforhodamine B assay; conditions: UACC-62, 48 h; in short: as §2
[29] = system: OVCAR-5; assay: Growth inhibition of human OVCAR5 cells incubated for 48 hrs by sulforhodamine B assay; conditions: OVCAR-5, 48 h; in short: as §1
[30] = system: OVCAR-8; assay: Growth inhibition of human OVCAR8 cells incubated for 48 hrs by sulforhodamine B assay; conditions: OVCAR-8, 48 h; in short: as §1
[31] = system: NCI/ADR-RES; assay: Growth inhibition of human NCI/ADR-RES cells incubated for 48 hrs by sulforhodamine B assay; in short: as §1
[32] = system: A498; assay: Growth inhibition of human A498 cells incubated for 48 hrs by sulforhodamine B assay; conditions: A498, 48 h; in short: as §1
[33] = system: RXF 393; assay: Growth inhibition of human RXF393 cells incubated for 48 hrs by sulforhodamine B assay; conditions: RXF 393, 48 h; in short: as §1
[34] = system: SN12C; assay: Growth inhibition of human SN12C cells incubated for 48 hrs by sulforhodamine B assay; in short: as §1
[35] = system: UO-31; assay: Growth inhibition of human UO31 cells incubated for 48 hrs by sulforhodamine B assay; conditions: UO-31, 48 h; in short: as §2
[36] = system: MCF7; assay: Growth inhibition of human MCF7 cells incubated for 48 hrs by sulforhodamine B assay; conditions: MCF7, 48 h; in short: as §1
[37] = Cytotoxicity against human M9-ENL1 cells assessed as reduction in cell viability by trypan blue staining-based assay
In short: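 M9-ENL1 AML cells (MLL-ENL-transduced human blood cells) plated at 10^6 cells/mL in alpha-MEM with 5% human plasma, 20% FBS, SCF, IL-3, IL-7 and FLT3. Drug diluted from DMSO stock into PBS, final DMSO ≤0.5%. After 24 h exposure, dead cells assessed by trypan blue and by flow cytometry (Annexin V/PI or Annexin V/7-AAD). Viability normalized to vehicle; EC50 from dose-response curves; triplicate.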

Compound	GI50 [1]	GI50 [2]	GI50 [3]	GI50 [4]	GI50 [5]	GI50 [6]	GI50 [7]	GI50 [8]	GI50 [9]	GI50 [10]	GI50 [11]	GI50 [12]	GI50 [13]	GI50 [14]	GI50 [15]	GI50 [16]	GI50 [17]	GI50 [18]	GI50 [19]	GI50 [20]	further results
C=C1C(=O)O[C@@H]2[C@H]3O[C@]3(C)CC/C=C(/COC(=O)c3cn(C)c4ccccc34)CC[C@@H]12	210 nM	1540 nM	400 nM	570 nM	210 nM	1820 nM	360 nM	1480 nM	1930 nM	3010 nM	1730 nM	390 nM	1810 nM	1020 nM	530 nM	520 nM	1830 nM	300 nM	1300 nM	2410 nM	GI50 [21]: 740 nM; GI50 [22]: 1590 nM; GI50 [23]: 1420 nM; GI50 [24]: 220 nM; GI50 [25]: 1620 nM; GI50 [26]: 1550 nM; GI50 [27]: 1320 nM; GI50 [28]: 1260 nM; GI50 [29]: 1560 nM; GI50 [30]: 800 nM; GI50 [31]: 2150 nM; GI50 [32]: 1590 nM; GI50 [33]: 580 nM; GI50 [34]: 710 nM; GI50 [35]: 770 nM; GI50 [36]: 400 nM; EC50 [37]: 7200 nM
C=C1C(=O)O[C@@H]2C3O[C@]3(C)CC/C=C(\C)CC[C@@H]12 (stereo partly specified)	9160 nM	5710 nM	22600 nM	14300 nM	8200 nM	91800 nM	13500 nM	20500 nM	20200 nM	21700 nM	18800 nM	5470 nM	24100 nM	10800 nM	10200 nM	23500 nM	16200 nM	14500 nM	25100 nM	28900 nM	GI50 [21]: 18900 nM; GI50 [22]: 70900 nM; GI50 [23]: 41500 nM; GI50 [24]: 8240 nM; GI50 [25]: 13800 nM; GI50 [26]: 21000 nM; GI50 [27]: 14400 nM; GI50 [28]: 16800 nM; GI50 [29]: 34100 nM; GI50 [30]: 17100 nM; GI50 [31]: 15000 nM; GI50 [32]: 7040 nM; GI50 [33]: 12200 nM; GI50 [34]: 22800 nM; GI50 [35]: 41900 nM; GI50 [36]: 16400 nM; EC50 [37]: 5500 nM
C=C1C(=O)O[C@@H]2[C@H]3O[C@]3(C)CC/C=C(/COC(=O)c3cc4cc(F)ccc4[nH]3)CC[C@@H]12	910 nM	2070 nM	2240 nM	2260 nM	2000 nM	3080 nM	1380 nM	1760 nM	1900 nM	2690 nM	3040 nM	1650 nM	2020 nM	1500 nM	1150 nM	1130 nM	1980 nM	1430 nM	1620 nM	7100 nM	GI50 [21]: 1550 nM; GI50 [22]: 5040 nM; GI50 [23]: 1820 nM; GI50 [24]: 1050 nM; GI50 [25]: 1670 nM; GI50 [26]: 1790 nM; GI50 [27]: 2280 nM; GI50 [28]: 1890 nM; GI50 [29]: 1770 nM; GI50 [30]: 2170 nM; GI50 [31]: 1980 nM; GI50 [32]: 3350 nM; GI50 [33]: 1470 nM; GI50 [34]: 1850 nM; GI50 [35]: 1200 nM; GI50 [36]: 1020 nM; EC50 [37]: 2800 nM
